According to ChEMBL document CHEMBL4308921, “Structure-Activity Relationships of Central Nervous System Penetration by Fatty Acid Amide Hydrolase (FAAH)-Targeted Thyromimetic Prodrugs” (ACS Med Chem Lett, 2019):
Activity calls are given as the source filed them. No cut-off for these calls is given here.

How the values were obtained:
[1] = AUC (0 to 24 hrs) in C57BL/6 mouse brain assessed as sobetirome level at 9.15 umol/kg, po via gavage by LC-MS/MS analysis; assay type: ADME, organism-based; parameters: dose 9.15 umol/kg, time < 24 hr, route oral; conditions: in vivo
[2] = Tmax in C57BL/6 mouse brain assessed as sobetirome level at 9.15 umol/kg, iv by LC-MS/MS analysis; assay type: ADME, organism-based; conditions: in vivo
[3] = Prodrug activation in C57BL/6 mouse serum assessed as FAAH-mediated sobetirome formation at 3.05 umol/kg, ip after 1 hr by LC-MS/MS analysis; assay type: organism-based; conditions: in vivo
[4] = Prodrug activation in C57BL/6 mouse brain assessed as FAAH-mediated sobetirome formation at 3.05 umol/kg, ip after 1 hr by LC-MS/MS analysis; assay type: organism-based; conditions: in vivo
[5] = Brain to serum permeability coefficient, Kp of the compound in C57BL/6 mouse assessed as sobetirome level at 9.15 umol/kg, po via gavage measured up to 24 hrs by LC-MS/MS analysis; assay type: ADME, organism-based
[6] = Tmax in C57BL/6 mouse serum assessed as sobetirome level at 9.15 umol/kg, iv by LC-MS/MS analysis; assay type: ADME, organism-based; conditions: in vivo
[7] = Clearance in C57BL/6 mouse at 9.15 umol/kg, iv by LC-MS/MS analysis; assay type: ADME, organism-based; conditions: in vivo
[8] = target: T1, Thyroid hormone receptor beta (Homo sapiens) (UniProt P10828); assay: Agonist activity at human TRbeta treated at 1 hr post FAAH inhibitor PF-3845 treatment and measured after 24 hrs by cell based luciferase reporter gene assay
T1 sequence (whole entry): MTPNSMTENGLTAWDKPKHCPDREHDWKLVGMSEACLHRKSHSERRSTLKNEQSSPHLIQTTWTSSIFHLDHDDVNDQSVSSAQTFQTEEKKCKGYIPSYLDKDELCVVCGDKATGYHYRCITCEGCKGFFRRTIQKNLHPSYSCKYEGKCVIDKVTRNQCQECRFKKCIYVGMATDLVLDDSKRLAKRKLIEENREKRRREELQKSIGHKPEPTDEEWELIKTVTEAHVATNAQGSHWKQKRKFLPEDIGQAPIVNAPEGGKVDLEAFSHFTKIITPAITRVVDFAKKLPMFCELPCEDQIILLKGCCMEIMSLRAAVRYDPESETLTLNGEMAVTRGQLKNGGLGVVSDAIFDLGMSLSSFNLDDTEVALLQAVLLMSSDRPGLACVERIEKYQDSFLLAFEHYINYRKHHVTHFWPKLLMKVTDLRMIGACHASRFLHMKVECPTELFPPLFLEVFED
How it was run: (§1)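 A plate-based luciferase reporter assay measured TRα or TRβ activation as dose-response curves, run in the presence of the FAAH inhibitor PF-3845. Data are mean ± SEM, n = 3.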

[9] = AUC (0 to 24 hrs) in C57BL/6 mouse brain assessed as sobetirome level at 9.15 umol/kg, iv by LC-MS/MS analysis; assay type: ADME, organism-based; parameters: dose 9.15 umol/kg, time < 24 hr, route intravenous; conditions: in vivo
[10] = Brain to serum permeability coefficient, Kp of the compound in C57BL/6 mouse assessed as sobetirome level at 9.15 umol/kg, iv measured up to 24 hrs by LC-MS/MS analysis; assay type: ADME, organism-based
[11] = Brain to serum permeability coefficient, Kp of the compound in C57BL/6 mouse assessed as sobetirome level at 3.05 umol/kg, ip after 1 hr by LC-MS/MS analysis; assay type: ADME, organism-based
[12] = Oral bioavailability in C57BL/6 mouse at 9.15 umol/kg administered via gavage by LC-MS/MS analysis; assay type: ADME, organism-based; conditions: in vivo
[13] = target: T2, Thyroid hormone receptor alpha (Homo sapiens) (UniProt P10827); assay: Agonist activity at human TRalpha treated at 1 hr post FAAH inhibitor PF-3845 treatment and measured after 24 hrs by cell based luciferase reporter gene assay; how it was run: as §1
T2 sequence (whole entry): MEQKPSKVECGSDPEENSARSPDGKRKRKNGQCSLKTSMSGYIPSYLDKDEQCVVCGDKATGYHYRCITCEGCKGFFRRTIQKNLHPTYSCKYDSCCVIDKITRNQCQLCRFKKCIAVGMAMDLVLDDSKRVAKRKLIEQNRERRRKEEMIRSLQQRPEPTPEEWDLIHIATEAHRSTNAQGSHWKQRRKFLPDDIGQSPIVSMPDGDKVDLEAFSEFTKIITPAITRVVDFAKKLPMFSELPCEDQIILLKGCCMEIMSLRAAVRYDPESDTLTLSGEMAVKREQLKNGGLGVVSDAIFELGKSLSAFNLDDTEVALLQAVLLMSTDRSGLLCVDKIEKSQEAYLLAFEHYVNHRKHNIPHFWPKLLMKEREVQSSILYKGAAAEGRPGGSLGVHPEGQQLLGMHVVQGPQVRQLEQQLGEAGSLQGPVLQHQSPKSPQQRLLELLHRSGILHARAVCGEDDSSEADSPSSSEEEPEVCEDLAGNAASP

[14] = Terminal half life in C57BL/6 mouse at 9.15 umol/kg, iv by LC-MS/MS analysis; assay type: ADME, organism-based; conditions: in vivo, read-out: beta t1/2 (converted)
[15] = target: T3, Fatty-acid amide hydrolase 1 (Homo sapiens, UniProt O00519); assay: Prodrug activation in COS7 cells overexpressing human FAAH assessed as FAAH-mediated sobetirome formation by measuring compound hydrolysis rate at 100 uM by LC-MS/MS analysis; assay type: cell-based
T3 sequence (O00519 whole entry): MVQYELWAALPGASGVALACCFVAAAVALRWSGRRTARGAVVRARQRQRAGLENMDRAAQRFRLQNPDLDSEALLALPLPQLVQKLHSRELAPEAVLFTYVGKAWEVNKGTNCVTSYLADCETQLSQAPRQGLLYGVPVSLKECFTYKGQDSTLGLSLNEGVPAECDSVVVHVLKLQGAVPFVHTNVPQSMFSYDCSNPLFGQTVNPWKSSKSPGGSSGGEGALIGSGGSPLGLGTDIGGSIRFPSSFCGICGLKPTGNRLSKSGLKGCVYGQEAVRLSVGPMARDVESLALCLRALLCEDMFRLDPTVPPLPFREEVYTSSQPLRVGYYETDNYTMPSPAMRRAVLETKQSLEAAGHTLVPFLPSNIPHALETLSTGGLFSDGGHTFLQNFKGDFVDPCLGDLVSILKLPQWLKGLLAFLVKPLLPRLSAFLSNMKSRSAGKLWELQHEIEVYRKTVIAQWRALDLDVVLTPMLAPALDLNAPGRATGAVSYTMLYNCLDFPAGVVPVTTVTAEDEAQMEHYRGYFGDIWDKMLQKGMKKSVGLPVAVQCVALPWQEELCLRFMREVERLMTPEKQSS
How it was run: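 Hydrolysis kinetics were measured in homogenate of COS-7 cells overexpressing human FAAH, with prodrug substrate at 100 µM. Rate is given as nmol mg-1 min-1, mean ± SEM, n = 3.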

With `CNC(=O)COc1cc(C)c(Cc2ccc(O)c(C(C)C)c2)c(C)c1` as the compound, how does the AUC [1] read?
Its AUC is 378 ng·h/g.

What about the Tmax [2] of the same compound?
Its Tmax is 0.5 h.

What about the Drug uptake [3] of the same compound?
Its Drug uptake is 17.2 ng/g.

And the Drug uptake [4]?
Its Drug uptake is 53.1 ng/g.

What about the Kp [5] of the same compound?
The Kp was 0.44.

What about the Tmax [6] of the same compound?
The Tmax was 0.5 h.

And the clearance [7]?
Its clearance is 91.7 mL/min/kg.

What about the Activity [8] of the same compound?
Its Activity is “Active”.

And the AUC [9]?
The AUC was 694 ng·h/g.

And the Kp [10]?
Its Kp is 0.82.

What about the Kp [11] of the same compound?
The Kp was 3.17.

And the bioavailability [12]?
The bioavailability was 19.5%.

What about the Activity [13] of the same compound?
Its Activity is “Active”.

What about the half-life [14] of the same compound?
The half-life was 8.8 h.

What about the Drug metabolism [15] of the same compound?
Its Drug metabolism is 3.2 nmol/mg/min.
